From ChEMBL document CHEMBL4316616, “Efficacy of TLR7 agonistic imidazoquinoline as immunochemotherapeutic agent against P. Berghei ANKA infected rodent host” (Bioorg Med Chem Lett, 2019)
Activity calls are given as the source filed them.

Experiments:
[1] = tested on: Plasmodium berghei; assay: Antiparasitic activity against Plasmodium berghei ANKA infected in Laca mouse assessed as parasitemia at 10 ug, ip administered for 4 days measured on day 7 by Giemsa-staining based assay; format: functional
[2] = tested on: Plasmodium berghei; assay: Antiparasitic activity against Plasmodium berghei ANKA infected in Laca mouse assessed as reduction in parasitemia at 10 ug, ip administered for 4 days measured on day 9 by Giemsa-staining based assay; format: functional, organism-based
[3] = Toxicity in Laca mouse infected with Plasmodium berghei ANKA assessed as body weight loss at 10 ug, ip administered for 4 days; format: organism-based; conditions: in vivo, 96 h
[4] = Toxicity in Laca mouse infected with Plasmodium berghei ANKA assessed as death at 10 ug, ip administered for 4 days measured on day 15; format: organism-based; conditions: in vivo, 96 h
Method in brief: (§1)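 Six mice per group received 1x10⁶ parasitized RBCs (P. berghei ANKA) i.p. on D0. TLR7 agonist was given i.p., 0.2 mL/mouse, daily D0–D3. PBS-treated infected and uninfected groups served as controls. Survival was monitored alongside parasitemia from Giemsa-stained thin blood smears.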

[5] = Toxicity in Laca mouse infected with Plasmodium berghei ANKA assessed as death at 10 ug, ip co-treated with chloroquine for 4 days measured on day 30; format: organism-based; conditions: in vivo, 96 h
Method in brief: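 Mice (6/group) were infected i.p. with 1x10⁶ P. berghei ANKA parasitized RBCs on D0. TLR7 agonist was given i.p. plus chloroquine 10 mg/kg orally (0.2 mL/mouse each), daily D0–D3. Survival and parasitemia (Giemsa-stained thin blood smears of individual mice) were followed for about one month.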

[6] = tested on: Plasmodium berghei; assay: Antiparasitic activity against Plasmodium berghei ANKA infected in Laca mouse assessed as parasitemia at 10 ug, ip co-administered with chloroquine for 4 days measured on day 30 by Giemsa-staining based assay; format: functional
[7] = tested on: Plasmodium berghei; assay: Antiparasitic activity against Plasmodium berghei ANKA infected in Laca mouse assessed as reduction in parasitemia at 10 ug, ip co-administered with chloroquine for 4 days measured on day 25 by Giemsa-staining based assay; format: functional, organism-based
[8] = tested on: Plasmodium berghei; assay: Antiparasitic activity against Plasmodium berghei ANKA infected in Laca mouse assessed as reduction in parasitemia at 10 ug, ip co-administered with chloroquine for 4 days measured on day 23 by Giemsa-staining based assay; format: functional, organism-based
[9] = tested on: Plasmodium berghei; assay: Antiparasitic activity against Plasmodium berghei ANKA infected in Laca mouse assessed as reduction in CD3+ cell level in brain at 10 ug, ip co-administered with chloroquine for 4 days measured on day 10 by flow cytometry; format: functional, organism-based
[10] = tested on: Plasmodium berghei; assay: Antiparasitic activity against Plasmodium berghei ANKA infected in Laca mouse assessed as reduction in CD3+ cell level in brain at 10 ug, ip administered for 4 days measured on day 10 by flow cytometry; format: functional, organism-based
[11] = tested on: Plasmodium berghei; assay: Antiparasitic activity against Plasmodium berghei ANKA infected in Laca mouse assessed as reduction in CD3+ cell level in brain at 10 ug, ip co-administered with chloroquine for 4 days measured on day 21 by flow cytometry; format: functional, organism-based
[12] = tested on: Plasmodium berghei; assay: Antiparasitic activity against Plasmodium berghei ANKA infected in Laca mouse assessed as reduction in CD4+ cell level in brain at 10 ug, ip co-administered with chloroquine for 4 days measured on day 10 and 21 by flow cytometry; format: functional, organism-based
[13] = tested on: Plasmodium berghei; assay: Antiparasitic activity against Plasmodium berghei ANKA infected in Laca mouse assessed as reduction in CD4+ cell level in brain at 10 ug, ip administered for 4 days measured on day 10 and 21 by flow cytometry; format: functional, organism-based
[14] = tested on: Plasmodium berghei; assay: Antiparasitic activity against Plasmodium berghei ANKA infected in Laca mouse assessed as reduction in CD8+ cell level in brain at 10 ug, ip co-administered with chloroquine for 4 days measured on day 10 by flow cytometry; format: functional, organism-based
[15] = tested on: Plasmodium berghei; assay: Antiparasitic activity against Plasmodium berghei ANKA infected in Laca mouse assessed as reduction in CD8+ cell level in brain at 10 ug, ip administered for 4 days measured on day 10 by flow cytometry; format: functional, organism-based
[16] = tested on: Plasmodium berghei; assay: Antiparasitic activity against Plasmodium berghei ANKA infected in Laca mouse assessed as increase in Treg cell level in brain at 10 ug, ip administered for 4 days measured on day 10 by flow cytometry; format: functional, organism-based
[17] = Toxicity in Laca mouse infected with Plasmodium berghei ANKA assessed as death at 10 ug, ip administered for 4 days measured on day 9; format: organism-based; conditions: in vivo, 96 h; method in brief: as §1
[18] = tested on: Plasmodium berghei; assay: Antiparasitic activity against Plasmodium berghei ANKA infected in Laca mouse assessed as reduction in CD4+ cell level in brain at 10 ug, ip co-administered with chloroquine for 4 days measured on day 21 by flow cytometry; format: functional, organism-based
[19] = tested on: Plasmodium berghei; assay: Antiparasitic activity against Plasmodium berghei ANKA infected in Laca mouse assessed as reduction in CD8+ cell level in brain at 10 ug, ip co-administered with chloroquine for 4 days measured on day 21 by flow cytometry; format: functional, organism-based
[20] = tested on: Plasmodium berghei; assay: Antiparasitic activity against Plasmodium berghei ANKA infected in Laca mouse assessed as increase in Treg cell level in brain at 10 ug, ip co-administered with chloroquine for 4 days measured on day 21 by flow cytometry; format: functional, organism-based
[21] = tested on: Plasmodium berghei; assay: Antiparasitic activity against Plasmodium berghei ANKA infected in Laca mouse assessed as increase in CD3+ cell level in spleen at 10 ug, ip administered for 4 days measured on day 10 by flow cytometry; format: functional, organism-based
[22] = tested on: Plasmodium berghei; assay: Antiparasitic activity against Plasmodium berghei ANKA infected in Laca mouse assessed as increase in CD3+ cell level in spleen at 10 ug, ip co-administered with chloroquine for 4 days measured on day 10 by flow cytometry; format: functional, organism-based
[23] = tested on: Plasmodium berghei; assay: Antiparasitic activity against Plasmodium berghei ANKA infected in Laca mouse assessed as increase in serum IL-10 level at 10 ug, ip co-administered with chloroquine for 4 days measured on day 10 by sandwich ELISA; format: functional, organism-based
[24] = tested on: Plasmodium berghei; assay: Antiparasitic activity against Plasmodium berghei ANKA infected in Laca mouse assessed as increase in serum IL-10 level at 10 ug, ip administered for 4 days measured on day 10 by sandwich ELISA; format: functional, organism-based
[25] = tested on: Plasmodium berghei; assay: Antiparasitic activity against Plasmodium berghei ANKA infected in Laca mouse assessed as decrease in serum TNFalpha level at 10 ug, ip co-administered with chloroquine for 4 days measured on day 10 by sandwich ELISA; format: functional, organism-based
[26] = tested on: Plasmodium berghei; assay: Antiparasitic activity against Plasmodium berghei ANKA infected in Laca mouse assessed as decrease in serum TNFalpha level at 10 ug, ip administered for 4 days measured on day 10 by sandwich ELISA; format: functional, organism-based
[27] = tested on: Plasmodium berghei; assay: Antiparasitic activity against Plasmodium berghei ANKA infected in Laca mouse assessed as increase in serum IL-12 level at 10 ug, ip co-administered with chloroquine for 4 days measured on day 10 by sandwich ELISA; format: functional, organism-based
[28] = tested on: Plasmodium berghei; assay: Antiparasitic activity against Plasmodium berghei ANKA infected in Laca mouse assessed as increase in serum IL-12 level at 10 ug, ip administered for 4 days measured on day 10 by sandwich ELISA; format: functional, organism-based
[29] = tested on: Plasmodium berghei; assay: Antiparasitic activity against Plasmodium berghei ANKA infected in Laca mouse assessed as increase in serum IL-27 level at 10 ug, ip co-administered with chloroquine for 4 days measured on day 10 by sandwich ELISA; format: functional, organism-based
[30] = tested on: Plasmodium berghei; assay: Antiparasitic activity against Plasmodium berghei ANKA infected in Laca mouse assessed as increase in serum IL-27 level at 10 ug, ip administered for 4 days measured on day 10 by sandwich ELISA; format: functional, organism-based
[31] = tested on: Plasmodium berghei; assay: Antiparasitic activity against Plasmodium berghei ANKA infected in Laca mouse assessed as change in Treg cell level in spleen at 10 ug, ip co-administered with chloroquine for 4 days measured on day 10 and 21 by flow cytometry; format: functional, organism-based
[32] = tested on: Plasmodium berghei; assay: Antiparasitic activity against Plasmodium berghei ANKA infected in Laca mouse assessed as increase in Treg cell level in spleen at 10 ug, ip administered for 4 days measured on day 10 and 21 by flow cytometry; format: functional, organism-based
[33] = Toxicity in Laca mouse infected with Plasmodium berghei ANKA assessed as death at 10 ug, ip administered for 4 days measured on day 10 and 21; format: organism-based; conditions: in vivo, 96 h; method in brief: as §1
[34] = tested on: Plasmodium berghei; assay: Antiparasitic activity against Plasmodium berghei ANKA infected in Laca mouse assessed as increase in Treg cell level in spleen at 10 ug, ip co-administered with chloroquine for 4 days measured on day 21 by flow cytometry; format: functional, organism-based
[35] = Toxicity in Laca mouse infected with Plasmodium berghei ANKA assessed as death at 10 ug, ip co-treated with chloroquine for 4 days measured on day 30; conditions: in vivo, 96 h
[36] = as above; conditions: in vivo, 96 h; remark: listed apart in the source
[37] = tested on: Plasmodium berghei; assay: Antiparasitic activity against Plasmodium berghei ANKA infected in Laca mouse assessed as increase in IFN-gamma level in serum at 10 ug, ip administered for 4 days measured on day 10 by sandwich ELISA
[38] = tested on: Plasmodium berghei; assay: Antiparasitic activity against Plasmodium berghei ANKA infected in Laca mouse assessed as decrease in Treg cell level in brain at 10 ug, ip co-administered with chloroquine for 4 days measured on day 10 by flow cytometry
[39] = tested on: Plasmodium berghei; assay: Antiparasitic activity against Plasmodium berghei ANKA infected in Laca mouse assessed as increase in IFN-gamma level in serum at 10 ug, ip co-administered with chloroquine for 4 days measured on day 10 by sandwich ELISA

Measured: Activity

CCCCc1nc2c(N)nc3ccccc3c2n1Cc1ccccc1
active: [2] | [8] | [9] | [10] | [12] | [13] | [14] | [15] | [16] | [20] | [21] | [22] | [23] | [24] | [25] | [26] | [27] | [28] | [29] | [30] | [31] | [32] | [34] | [37] | [38] | [39]
5.7%: [1]
inactive: [7] | [11] | [18] | [19]
11.65%: [6]
Toxic: [3] | [4] | [5] | [17] | [33] | [35] | [36]
